The experiment can be described thus: Inhibition of soybean 15-lipoxygenase. Also on record: species or system Glycine max. The method, boiled down: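 Soybean 15-lipoxygenase (final 167 U/mL) in 0.1 M borate buffer pH 9, linoleic acid substrate (final 134 μM), 20 ± 1 °C. Compounds added in DMSO (final 1%), DMSO-only controls, inhibitor plus substrate as blank. Absorbance at 234 nm read for 60 s after enzyme addition. Enzyme kept on ice. At least six control tubes and triplicate tubes per inhibitor. IC50 by linear interpolation around 50% activity, mean ± SD.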
Consider `C=CCOc1ccc(NC(=O)C2CCCC2)cc1`, for which half-maximal inhibition (IC50) required 4.1 µM.

Turning to `C=CCOc1ccc(NC(=O)C(C)C)cc1`, inhibition was half-maximal at 12.9 µM (IC50).

For `C=CCOc1ccc(NC(=O)C2CC2)cc1`, the IC50 was 6.1 µM.

The compound `C=CCOc1ccc(OC(=O)c2ccccc2)cc1` yielded an IC50 of 6.2 µM.

`C=CCOc1ccc(NC(=O)c2cccc(F)c2)cc1` had an IC50 of 5.6 µM.

The compound `C=CCOc1ccc(NC(=O)C2CCCCC2)cc1` yielded an IC50 of 6.4 µM.

Consider `C=CCOc1ccc(NC(=O)C23CC4CC(CC(C4)C2)C3)cc1`, for which the IC50 worked out at 0.67 µM.

Take `C=CCOc1ccc(NC(=O)C2CCC2)cc1`: the IC50 came out at 2.2 µM.

As to `C=CCOc1ccc(NC(=O)c2ccccc2)cc1`, the half-maximal inhibitory concentration (IC50) came out at 3.3 µM.

Turning to `C=CCOc1ccc(NC(=O)c2ccc(F)cc2)cc1`, the 50% inhibitory concentration (IC50) is 3.8 µM.

As for `C=CCOc1ccc(NC(=O)c2ccc(Cl)cc2)cc1`, inhibition was half-maximal at 8.8 µM (IC50).

In turn, `C=CCOc1ccc(NC(=O)c2ccc(OC)cc2)cc1` came in with an IC50 of 13.8 µM. Compared with the last compound, the IC50 is about 1.6-fold higher.

On to `C=CCOc1ccc(NC(=O)c2ccc(C)cc2)cc1`, for which half-maximal inhibition (IC50) required 10.1 µM.

For `C=CCOc1ccc(NC(=O)c2cccc(C)c2)cc1`, the half-maximal inhibitory concentration (IC50) turned out to be 6.7 µM.

In the case of `C=CCOc1ccc(NC(=O)c2cccc(OC)c2)cc1`, the IC50 was found to be 17 µM.

Turning to `C=CCc1ccc(OC(=O)c2ccccc2)cc1`, half-maximal inhibition (IC50) was put at 6.7 µM.

Compound `C=CCOc1ccc(NC(=O)c2cccc(Cl)c2)cc1` showed an IC50 of 8.1 µM.

`C=CCc1ccc(OC)cc1` [ESTRAGOLE] yielded an IC50 of 64.1 µM. Compared with the last compound, the IC50 is about 7.9-fold higher.

The compound `C=CCc1ccc(O)c(OC)c1` [EUGENOL] yielded an IC50 of 38.2 µM.

Turning to `C=CCc1ccc(OC(=O)c2ccccc2)c(OC)c1` [EUGENYL BENZOAT], inhibition was half-maximal at 7 µM (IC50). This IC50 lies about 5.5-fold lower than the previous one.

For `C=CCc1ccc(OC)c(OC)c1` [METHYLEUGENOL], the IC50 was 96.1 µM. Compared with the last compound, the IC50 is about 14-fold higher.

As usually defined, the IC50 is the point on the concentration scale where inhibition reaches its midpoint.
